# Source: PubChem BioAssay
# Unmarked numbers belong to inactive results.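 The calls were made as follows, unless noted: active = viability at or below 10% of carrier control in both of two separate runs; inconclusive = viability at or below 10% in only one of the two runs; inactive = the rest.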 Peptide text beside a SMILES is read from it. * marks the point of attachment. Boc = CC(C)(C)OC(=O)*
# Test: reduced viability of SK-BR-3 breast cancer cells – cell-based, 24 h, human, pilot screen (AID 572);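 also: compound exposure lasted between 18 and 24 h rather than exactly 24 h; 100% = carrier-treated control wells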
# Conditions: SK-BR-3 viability, CellTiter-Glo luminescence, at 10 µM, stronger effect = lower value
row,SMILES,viability [%]
1,Cc1ccc(NC2c3ncccc3C(=O)N2C2CCCCC2)cc1C (stereo not given),98.5
2,O=C(O)c1c[nH]c2ccc(S(=O)(=O)N3CCN(c4ccc(F)cc4)CC3)cc2c1=O,93.5
3,O=C(O)Cn1cc2c(n1)CCCC2,96
4,O=C1CC(c2ccc(Cl)cc2)n2nc(N3C(=O)c4ccccc4C3=O)nc2N1 (stereo not given),106
5,CCc1nnc(NC(=O)CSc2nnc(-c3ccc(OC)cc3)n2C)s1,87
6,COc1cccc(NC(=O)Nc2cccs2)c1,93
7,Cn1c(=O)c2c(nc(NCCCO)n2CCc2ccccc2)n(C)c1=O,94
8,CC(=O)c1coc2ccc(OCC(=O)O)cc12,104
9,CCCN(Cc1cc2ccc(C)cc2[nH]c1=O)C(=O)c1cccnc1,87
10,CCOP(=O)(c1ccc(N(C)C)cc1)C(O)c1ccccc1OC (stereo not given),86
11,CCOCCCn1c(=S)[nH]c2cc3c(cc2c1=O)OCO3,99
12,COc1ccc(CCNC(=O)C2CCN(Cc3nc(-c4cccc(Cl)c4)oc3C)CC2)cc1OC,83.5
13,c1csc(-c2nc3nc4ccccc4nc3n2Cc2ccc3c(c2)OCO3)c1,98.5
14,CC(C)CC(NC(=O)OC(C)(C)C)C(=O)NC(C(=O)NC(C)C(N)=O)C(C)C (stereo not drawn) (Boc-Leu-Val-Ala-NH2; configuration not given here),102
15,COc1ccc(-c2ccc(Nc3ccc(S(=O)(=O)N4CCCC4)cc3)nn2)cc1OC,77.5
16,CC1(C(=O)CSc2nc3ccccc3s2)CCC(=O)O1 (stereo not given),107
17,Cc1cc(NC(=O)CN2CCC(O)(c3cccc(F)c3)CC2)no1,97
18,COC(=O)c1[nH]c2ccccc2c1NC(=O)CN1CCC(C(N)=O)(N2CCCCC2)CC1,96
19,Cc1cc(C)n(CCCNC(=O)c2ccc3c(c2)NC(=O)CS3)n1,104
20,CCOC(=O)/C=C1\SCC(=O)N1Cc1ccc(Br)cc1,112

row,SMILES,viability [%]
1,CCOc1ccc2cc(C#N)c(SCC(=O)N3CCOCC3)nc2c1,109
2,CCN(CC)CCN1C(=O)C(O)=C(C(=O)c2ccco2)C1c1ccccn1 (stereo not given),109
3,O=C1CCC(=O)N1OCCCCOc1ccccc1,123
4,O=C(O)CCc1ccc(-c2ccc(F)cc2)n1CC(=O)O,94.5
5,CCN(CC)CCCN(Cc1cc2cc(OC)ccc2[nH]c1=O)C(=O)Nc1ccccc1,90
6,Cc1cccc(Cc2nnc(NC(=O)c3cccc(S(=O)(=O)N4CCOCC4)c3)s2)c1,107
7,CC(C)(CO)NC(=O)CCCOc1ccc(Cl)cc1Cl,97
8,O=C(c1ccc(-c2ccccc2)cc1)N1CCN(c2ncccn2)CC1,91
9,Fc1ccc(-c2csc3nnc(SCc4cccnc4)n23)cc1,108
10,CN(C)CCCN1C(=O)C(=O)/C(=C(/O)c2ccncc2)C1c1cccc(Br)c1 (stereo not given),90.5
11,CCN(CC)c1ccc(-c2c(C#N)c(N)nc(OC)c2C#N)cc1,75.5
12,Cc1cc(NC(=O)CSc2nc3ccccc3n2CC(=O)N2CCCCC2)no1,78
13,CCOC(=O)C1CCN(C(c2cc3cc(C)cc(C)c3[nH]c2=O)c2nnnn2C2CCCCC2)CC1 (stereo not given),69.5
14,O=c1[nH]cnc2c1nc(SCc1ccccc1)n2C1OC(CO)C(O)C1O (stereo not given),94.5
15,COc1ccc(-c2noc(CCCC(=O)O)n2)cc1,130
16,Cc1nc(SCC(=O)N2CCC(C(N)=O)CC2)n[nH]1,94.5
17,COC(=O)c1ccc(NC(=O)Cn2nnc3ccccc32)cc1,94
18,O=C(CCC(=O)N1CCc2ccccc2C1)N1CCN(S(=O)(=O)c2ccccc2)CC1,82
19,O=C(CN1C(=O)CCSc2ccccc21)Nc1ccc(F)cc1,94
20,CCC(=O)/C=C1\Sc2ccc(OC)cc2N1CCO,120

# Test: HUVEC growth inhibition – cell-based, human, primary screen (AID 575;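 active = viability at or below 30% in both replicate assays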;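 also: 100% = median of untreated cell wells with 0.1% DMSO on each plate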)
# Conditions: HUVEC proliferation, CellTiter-Glo luminescence, 72 h; at 10 µM; stronger effect = lower value
# Method in brief: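 Test system: primary human umbilical vein endothelial cells; medium: endothelial basal medium with 2% FBS plus growth supplements; dosing: 10 µM compound only; times: 72 h treatment at 37 °C; signal: CTG luminescence; read-out: % viability relative to median vehicle-well signal on each plate; control set: vehicle and MePR control wells; plate: 384-well, collagen-coated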
row,SMILES,viability [%]
1,Cc1ccc(NC2c3ncccc3C(=O)N2C2CCCCC2)cc1C (stereo not given),91.7
2,O=C(O)c1c[nH]c2ccc(S(=O)(=O)N3CCN(c4ccc(F)cc4)CC3)cc2c1=O,91.6
3,O=C(O)Cn1cc2c(n1)CCCC2,93.9
4,O=C1CC(c2ccc(Cl)cc2)n2nc(N3C(=O)c4ccccc4C3=O)nc2N1 (stereo not given),95.5
5,CCc1nnc(NC(=O)CSc2nnc(-c3ccc(OC)cc3)n2C)s1,89.3
6,COc1cccc(NC(=O)Nc2cccs2)c1,75
7,Cn1c(=O)c2c(nc(NCCCO)n2CCc2ccccc2)n(C)c1=O,93.7
8,CC(=O)c1coc2ccc(OCC(=O)O)cc12,105
9,CCCN(Cc1cc2ccc(C)cc2[nH]c1=O)C(=O)c1cccnc1,89.3
10,CCOP(=O)(c1ccc(N(C)C)cc1)C(O)c1ccccc1OC (stereo not given),115
11,CCOCCCn1c(=S)[nH]c2cc3c(cc2c1=O)OCO3,96.3
12,COc1ccc(CCNC(=O)C2CCN(Cc3nc(-c4cccc(Cl)c4)oc3C)CC2)cc1OC,47.9
13,c1csc(-c2nc3nc4ccccc4nc3n2Cc2ccc3c(c2)OCO3)c1,61.6
14,CC(C)CC(NC(=O)OC(C)(C)C)C(=O)NC(C(=O)NC(C)C(N)=O)C(C)C (stereo not drawn) (Boc-Leu-Val-Ala-NH2; configuration not given here),94.2
15,COc1ccc(-c2ccc(Nc3ccc(S(=O)(=O)N4CCCC4)cc3)nn2)cc1OC,61.6
16,CC1(C(=O)CSc2nc3ccccc3s2)CCC(=O)O1 (stereo not given),73.2
17,Cc1cc(NC(=O)CN2CCC(O)(c3cccc(F)c3)CC2)no1,110
18,COC(=O)c1[nH]c2ccccc2c1NC(=O)CN1CCC(C(N)=O)(N2CCCCC2)CC1,101
19,Cc1cc(C)n(CCCNC(=O)c2ccc3c(c2)NC(=O)CS3)n1,91.8
20,CCOC(=O)/C=C1\SCC(=O)N1Cc1ccc(Br)cc1,79.5

row,SMILES,viability [%]
1,CCOc1ccc2cc(C#N)c(SCC(=O)N3CCOCC3)nc2c1,87.1
2,CCN(CC)CCN1C(=O)C(O)=C(C(=O)c2ccco2)C1c1ccccn1 (stereo not given),88.9
3,O=C1CCC(=O)N1OCCCCOc1ccccc1,107
4,O=C(O)CCc1ccc(-c2ccc(F)cc2)n1CC(=O)O,106
5,CCN(CC)CCCN(Cc1cc2cc(OC)ccc2[nH]c1=O)C(=O)Nc1ccccc1,65.8
6,Cc1cccc(Cc2nnc(NC(=O)c3cccc(S(=O)(=O)N4CCOCC4)c3)s2)c1,87.1
7,CC(C)(CO)NC(=O)CCCOc1ccc(Cl)cc1Cl,84.5
8,O=C(c1ccc(-c2ccccc2)cc1)N1CCN(c2ncccn2)CC1,94.6
9,Fc1ccc(-c2csc3nnc(SCc4cccnc4)n23)cc1,85.7
10,CN(C)CCCN1C(=O)C(=O)/C(=C(/O)c2ccncc2)C1c1cccc(Br)c1 (stereo not given),118
11,CCN(CC)c1ccc(-c2c(C#N)c(N)nc(OC)c2C#N)cc1,81.3
12,Cc1cc(NC(=O)CSc2nc3ccccc3n2CC(=O)N2CCCCC2)no1,103
13,CCOC(=O)C1CCN(C(c2cc3cc(C)cc(C)c3[nH]c2=O)c2nnnn2C2CCCCC2)CC1 (stereo not given),57.3
14,O=c1[nH]cnc2c1nc(SCc1ccccc1)n2C1OC(CO)C(O)C1O (stereo not given),92.4
15,COc1ccc(-c2noc(CCCC(=O)O)n2)cc1,97.1
16,Cc1nc(SCC(=O)N2CCC(C(N)=O)CC2)n[nH]1,109
17,COC(=O)c1ccc(NC(=O)Cn2nnc3ccccc32)cc1,109
18,O=C(CCC(=O)N1CCc2ccccc2C1)N1CCN(S(=O)(=O)c2ccccc2)CC1,84.4
19,O=C(CN1C(=O)CCSc2ccccc21)Nc1ccc(F)cc1,97.6
20,CCC(=O)/C=C1\Sc2ccc(OC)cc2N1CCO,98.6
